Here are results for 17 compounds from ChEMBL document CHEMBL3870363, “Systematic Study of Effects of Structural Modifications on the Aqueous Solubility of Drug-like Molecules” (ACS Med Chem Lett, 2017).

≈ marks a conversion by molar mass, not a printed value.

A short description of data set [1]: Aqueous solubility of the compound in Britton-Robinson buffer at pH 6.5 measured after 2 days by saturation shake flask based UV-vis spectroscopy. It counts as physicochemical. In a few lines:
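Shake-flask method: saturated solutions formed by stirring 2 days in Britton–Robinson buffer (pH 6.5), then filtered through a 0.2 μm pore syringe filter and quantified by UV–vis. Piroxicam served as a repeated control.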

Data set [2] can be described thus: Equilibrium solubility of the compound in Britton-Robinson buffer stirred for 6 hrs followed by sedimentation for 18 hrs by saturation shake flask based UV-vis spectroscopy. It counts as physicochemical.
The target of data set [3] is T1, Macrophage migration inhibitory factor (Homo sapiens, UniProt P14174).
T1 sequence (P14174 whole entry): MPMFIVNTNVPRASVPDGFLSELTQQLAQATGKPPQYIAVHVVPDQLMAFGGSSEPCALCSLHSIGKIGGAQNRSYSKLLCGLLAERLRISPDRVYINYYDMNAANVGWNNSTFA
Put plainly: Inhibition of recombinant human MIF tautomerase activity expressed in Escherichia coli assessed as borate-enol complex formation using 4-hydroxyphenyl pyruvic acid as substrate preincubated for 20 mins followed by substrate addition measured for 175 sec by spectrophotometric analysis.

One may read the thermodynamic solubility as solubility found after equilibrating the solid with the medium. By Ki is commonly meant a dissociation constant, usually derived from enzyme kinetics or from competition with a known ligand.

`O=C(O)COc1ccc2nc(-c3cn(-c4ccc(O)cc4)nn3)ccc2c1` returned a thermodynamic solubility at 48 h in data set [1] of 365 µg/mL (≈ 1010 µM).

As to `O=C(O)CCCOc1ccc2nc(-c3cn(-c4ccc(O)c(F)c4)nn3)ccc2c1`, in data set [1], the thermodynamic solubility at 48 h came to 19.2 µg/mL (≈ 47 µM). Compared with the last compound, the solubility thermodynamic at 48 h is about 19-fold lower.

`Oc1ccc(-n2cc(-c3ccc4cc(OCCOCCN5CCOCC5)ccc4n3)nn2)cc1F` had a thermodynamic solubility at 48 h in data set [1] of 27.2 µg/mL (≈ 56.7 µM). This solubility thermodynamic at 48 h and that of the compound before are within 1.5-fold of each other.

In turn, `COCCOc1ccc2nc(-c3cn(-c4ccc(O)cc4)nn3)ccc2c1` displayed a thermodynamic solubility at 48 h in data set [1] of 3.6 to 4 µg/mL (≈ 9.93 to 11 µM).

On to `CN1C(C(=O)Nc2ccccn2)=C(O)c2ccccc2S1(=O)=O` [PIROXICAM], for which the solubility (thermodynamic) at 6 h in data set [2] stood at 6.36 µg/mL (≈ 19.2 µM). Moreover, the thermodynamic solubility at 48 h in data set [1] stood at 6.5 µg/mL (≈ 19.6 µM).

As for `O=C(O)COc1ccc2nc(-c3cn(-c4ccccc4)nn3)ccc2c1`, the Ki in data set [3] is 1370 nM. Moreover, the solubility (thermodynamic) at 48 h in data set [1] came to 1050 µg/mL (≈ 3020 µM).

Consider `Oc1ccc(-n2cc(-c3ccc4cc(OCC5CCCCO5)ccc4n3)nn2)cc1` (stereo not drawn), for which the Ki in data set [3] was 270 nM. The solubility (thermodynamic) at 48 h in data set [1] came to 3.4 µg/mL (≈ 8.45 µM).

Regarding `OCCOc1ccc2nc(-c3cn(-c4ccc(O)cc4)nn3)ccc2c1`, the solubility (thermodynamic) at 48 h in data set [1] was 2.6 µg/mL (≈ 7.46 µM).

With `NCCOc1ccc2nc(-c3cn(-c4ccc(O)cc4)nn3)ccc2c1.O=C(O)C(F)(F)F`, the solubility (thermodynamic) at 48 h in data set [1] came to 3.7 µg/mL.

For the compound `O=C(O)COCCOc1ccc2nc(-c3cn(-c4ccc(O)c(F)c4)nn3)ccc2c1`, the Ki in data set [3] stood at 37 nM. The compound also showed a thermodynamic solubility at 48 h in data set [1] of 867 µg/mL (≈ 2040 µM).

`O=C(O)COc1ccc2nc(-c3cn(-c4ccc(O)c(F)c4)nn3)ccc2c1`: the thermodynamic solubility at 48 h in data set [1] was 37 µg/mL (≈ 97.3 µM).

In the case of `NCCOCCOc1ccc2nc(-c3cn(-c4ccc(O)c(F)c4)nn3)ccc2c1.O=C(O)C(F)(F)F`, the solubility (thermodynamic) at 48 h in data set [1] was 9.1 µg/mL. Against the preceding compound, the solubility thermodynamic at 48 h is about 4.1-fold lower.

Regarding `COCCOc1cccc(Oc2cccc3nc(-c4cn(-c5ccc(O)c(F)c5)nn4)ccc23)c1`, in data set [3], the inhibitory constant (Ki) amounted to 24 nM. Besides, the thermodynamic solubility at 48 h in data set [1] is 6.1 µg/mL (≈ 12.9 µM).

In data set [1], `NCCOCCOc1ccc2nc(-c3cn(-c4ccc(O)cc4)nn3)ccc2c1.O=C(O)C(F)(F)F` returned a thermodynamic solubility at 48 h of 13.9 µg/mL.

For the compound `O=C(O)c1cccc(Oc2cccc3nc(-c4cn(-c5ccc(O)c(F)c5)nn4)ccc23)c1`, the solubility (thermodynamic) at 48 h in data set [1] is 47.2 µg/mL (≈ 107 µM). This solubility thermodynamic at 48 h is about 3.4-fold higher than that of the compound before.

With `Oc1ccc(-n2cc(-c3ccc4ccccc4n3)nn2)cc1`, the thermodynamic solubility at 48 h in data set [1] turned out to be 2.2 µg/mL (≈ 7.63 µM).

For the compound `COCCOCCOc1ccc2nc(-c3cn(-c4ccc(O)cc4)nn3)ccc2c1`, in data set [3], the Ki is 147 nM. This compound also came in with a thermodynamic solubility at 48 h in data set [1] of 2.4 µg/mL (≈ 5.9 µM).
